Drawing on the array DNA melting data of Ke et al. (doi:10.1101/2024.01.08.574731), this text covers folding enthalpy and Tm for 73 sequences.

A short description of data set [1]: folding enthalpy; higher = less favourable; fluorescence melt of hairpins on a sequencing array, two-state fit. The note with it: sodium 0.088 M. A digest of the protocol: (§1)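 With Cy3 and quencher oligos annealed, library hairpins on a sequenced MiSeq flow cell were imaged for Cy3 fluorescence in 50 mM Na-HEPES pH 8.0, 25 mM NaCl, in 2.5 °C steps up to 60 °C. Melting temperature and folding enthalpy were derived from bootstrapped two-state fits of signals normalised to pre-quench Cy3 and to control constructs. Four replicates were combined by inverse variance, with fitted temperatures raised by 9.35 °C to match UV melts.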

The nature of data set [2]: melting temperature; fluorescence melt of hairpins on a sequencing array, two-state fit, raised by 9.35 °C to match UV melts. To be noted: sodium 0.088 M. A digest of the protocol: as §1

As for GCCAAGCGAAAGCCTAGC ((.(.((....)).).)), the folding enthalpy in data set [1] was -9.82 kcal/mol. Further, the Tm in data set [2] was 31.2 °C.
On to GCCAAGCGAAAGCTCTGC ((..(((....)))..)), for which the folding enthalpy in data set [1] was -11.4 kcal/mol. Besides, in data set [2], the Tm was 31.2 °C.
In the same order, the values of GCCAAGCGAAAGCTGAGC ((..(((....)))..)) are -15.3 kcal/mol and 47.7 °C.
In the same order, the values of GCCAAGCGAAAGCTGGC (((.(((....)))))) are -28.3 kcal/mol and 68.5 °C.
On the same counts, the results for GCCAAGCGAAAGCTTCGC ((.((((....)))).)) are -16.8 kcal/mol and 50.4 °C.
Regarding GCCAAGGCGAAAGCCGGC (((..(((....)))))), in data set [1], the folding enthalpy was -15.7 kcal/mol. In addition, the Tm in data set [2] stood at 65.8 °C.
In the same order, the values of GCCAAGGGAAACCCTGGC ((((.((....)).)))) are -31.9 kcal/mol and 52.2 °C.
Take GCCAATGGAAACATTGGC (((((((....))))))): the folding enthalpy in data set [1] was -38.3 kcal/mol. Further, the Tm in data set [2] was 67.8 °C.
In the same order, the values of GCCAATTCGAAAGAAGGC (((..(((....)))))) are -20.6 kcal/mol and 38 °C.
Turning to GCCACAACGAAAGTTGGC (((..(((....)))))), the folding enthalpy in data set [1] is -15.3 kcal/mol. For the same sequence, in data set [2], the Tm is 48.5 °C.
In the same order, the values of GCCACACGAAAGTGGGC (((.(((....)))))) are -24.6 kcal/mol and 60.4 °C.
In the same order, the values of GCCACGCGAAAGCAAGGC (((..((....))..))) are -22.9 kcal/mol and 57.2 °C.
Take GCCACGCGAAAGCAGGGC (((..((....))..))): in data set [1], the folding enthalpy is -23.5 kcal/mol. The Tm in data set [2] is 61.6 °C.
On the same counts, the results for GCCACGCGAAAGCATAGC ((.(.((....)).).)) are -9.06 kcal/mol and 26.7 °C.
In the same order, the values of GCCACGCGAAAGCGGCGC ((..(((....)))..)) are -15.9 kcal/mol and 60.8 °C.
For the sequence GCCACGCGAAAGCGTAGC ((.((((....)))).)), in data set [1], the folding enthalpy is -16.9 kcal/mol. Further, in data set [2], the Tm was 55.8 °C.
As for GCCACTACGAAAGTAGGC (((..(((....)))))), the folding enthalpy in data set [1] was -13.1 kcal/mol. Also, the Tm in data set [2] is 41.5 °C.
In the same order, the values of GCCACTCCGAAAGGAGGC (((..(((....)))))) are -8.62 kcal/mol and 43.9 °C.
In the same order, the values of GCCACTCGAAAGAGAGGC (((.(((....))).))) are -39.1 kcal/mol and 60 °C.
On the same counts, the results for GCCAGACGAAAGTCCGGC (((.(((....))).))) are -27.6 kcal/mol and 60.1 °C.
For GCCAGACGAAAGTCGGGC (((.(((....))).))), in data set [1], the folding enthalpy was -34 kcal/mol. Moreover, the Tm in data set [2] worked out at 68.6 °C.
On the same counts, the results for GCCAGAGGAAACTCCGGC (((.(((....))).))) are -24.4 kcal/mol and 45.6 °C.
Regarding GCCAGAGGAAACTTTGGC ((((.((....)).)))), in data set [1], the folding enthalpy was -32.8 kcal/mol. Moreover, the Tm in data set [2] came to 47.4 °C.
On the same counts, the results for GCCAGATCGAAAGATGGC (((..(((....)))))) are -27.4 kcal/mol and 48.2 °C.
On the same counts, the results for GCCAGCGAAAGCTCGGC ((((((....))).))) are -28.4 kcal/mol and 60.8 °C.
For the sequence GCCAGCGAAAGCTCGGGC ((((((....)))..))), in data set [1], the folding enthalpy is -20.4 kcal/mol. Besides, the Tm in data set [2] came to 52.3 °C.
GCCAGCGAAAGCTCTGGC ((((((....)))..))): the folding enthalpy in data set [1] was -24.5 kcal/mol. Besides, the Tm in data set [2] was determined as 50.6 °C.
With GCCAGCGAAAGCTTCGGC ((((((....)))..))), the folding enthalpy in data set [1] was -23.7 kcal/mol. For the same sequence, the Tm in data set [2] was determined as 47.8 °C.
On the same counts, the results for GCCAGCGAAAGCTTTGGC ((((((....)))..))) are -23.8 kcal/mol and 51.4 °C.
On the same counts, the results for GCCAGCGGAAACACCGGC (((.(.(....).).))) are -10.2 kcal/mol and 27.6 °C.
With GCCAGCGGAAACGCCGGC (((.(((....))).))), the folding enthalpy in data set [1] is -26.3 kcal/mol. The Tm in data set [2] turned out to be 57.1 °C.
On the same counts, the results for GCCAGGCCGAAAGGCGGC (((..(((....)))))) are -18.4 kcal/mol and 64.9 °C.
In the same order, the values of GCCAGGCGAAAGCATCGC ((.(.((....)).).)) are -8.22 kcal/mol and 36.1 °C.
As for GCCAGGCGAAAGCCCCGC ((..(((....)))..)), the folding enthalpy in data set [1] is -11.6 kcal/mol. Further, in data set [2], the Tm stood at 28.1 °C.
On to GCCAGGCGAAAGCCCGGC (((.(((....))).))), for which, in data set [1], the folding enthalpy was -24.5 kcal/mol. In addition, the Tm in data set [2] came out at 66.2 °C.
On the same counts, the results for GCCAGGCGAAAGCCGTGC ((..(((....)))..)) are -13.6 kcal/mol and 50 °C.
On the same counts, the results for GCCAGGCGAAAGCCTCGC ((.((((....)))).)) are -17.4 kcal/mol and 54 °C.
With GCCAGGCGAAAGCTTCGC ((.(.((....)).).)), the folding enthalpy in data set [1] was -8.82 kcal/mol. The Tm in data set [2] is 40.5 °C.
As to GCCAGGGGAAACCTTGGC ((((.((....)).)))), in data set [1], the folding enthalpy is -43.9 kcal/mol. In addition, in data set [2], the Tm was found to be 53.4 °C.
On to GCCAGTCCGAAAGGAGGC (((..(((....)))))), for which, in data set [1], the folding enthalpy was -22.1 kcal/mol. Also, the Tm in data set [2] is 44.4 °C.
GCCATAACGAAAGTTGGC (((..(((....)))))): the folding enthalpy in data set [1] was -30.9 kcal/mol. For the same sequence, the Tm in data set [2] was determined as 49.3 °C.
In the same order, the values of GCCATACGAAAGTAAGGC (((.(((....))).))) are -35.1 kcal/mol and 52.6 °C.
As for GCCATAGGAAACCATGGC (((((.(....).))))), the folding enthalpy in data set [1] is -34.2 kcal/mol. Also, the Tm in data set [2] was determined as 47.7 °C.
On the same counts, the results for GCCATCCCGAAAGGGGGC (((..(((....)))))) are -18.1 kcal/mol and 51.8 °C.
As for GCCATCCGAAAGGACGGC (((.(((....))).))), the folding enthalpy in data set [1] is -40.2 kcal/mol. Also, in data set [2], the Tm was 55.7 °C.
In the same order, the values of GCCATCGAAAGATCAGGC ((((((....)))..))) are -24.9 kcal/mol and 37.7 °C.
In the same order, the values of GCCATCGAAAGATCGGGC ((((((....)))..))) are -25.1 kcal/mol and 41.6 °C.
In the same order, the values of GCCATCGAAAGATCTGGC ((((((....)))..))) are -25.9 kcal/mol and 36.1 °C.
As to GCCATCGAAAGATGGGC ((((((....))).))), the folding enthalpy in data set [1] was -15.4 kcal/mol. The Tm in data set [2] was 63.2 °C.
As for GCCATCGAAAGATGGGGC ((((((....)))..))), the folding enthalpy in data set [1] is -12.8 kcal/mol. Further, the Tm in data set [2] amounted to 54.4 °C.
As to GCCATCGCGAAAGCGGGC (((..(((....)))))), the folding enthalpy in data set [1] was -17.4 kcal/mol. Moreover, the Tm in data set [2] stood at 53.9 °C.
On the same counts, the results for GCCATCGGAAACGACGGC (((.(((....))).))) are -35.5 kcal/mol and 52.1 °C.
In the same order, the values of GCCATGCCGAAAGGCGGC (((..(((....)))))) are -18.6 kcal/mol and 59.2 °C.
Take GCCATGCGAAAGCAAGGC (((.(((....))).))): in data set [1], the folding enthalpy was -42.6 kcal/mol. Besides, the Tm in data set [2] stood at 60.5 °C.
Take GCCATGCGAAAGCAGGC (((.(((....)))))): the folding enthalpy in data set [1] is -21.8 kcal/mol. In addition, in data set [2], the Tm came out at 64.4 °C.
In the same order, the values of GCCATGCGAAAGCATTGC ((.((((....)))).)) are -21.2 kcal/mol and 54 °C.
As for GCCATGCGAAAGCCCGGC (((..((....))..))), the folding enthalpy in data set [1] is -22.9 kcal/mol. Also, the Tm in data set [2] worked out at 43.1 °C.
In the same order, the values of GCCATGCGAAAGCCGGGC (((..((....))..))) are -26.1 kcal/mol and 55.3 °C.
Take GCCATGCGAAAGCGGGGC (((..((....))..))): the folding enthalpy in data set [1] was -35 kcal/mol. Also, the Tm in data set [2] was determined as 65.3 °C.
On the same counts, the results for GCCATGCGAAAGCTAGGC (((..((....))..))) are -27.3 kcal/mol and 62.2 °C.
For GCCATGCGAAAGCTTCGC ((.(.((....)).).)), in data set [1], the folding enthalpy is -8.18 kcal/mol. Further, the Tm in data set [2] turned out to be 47.3 °C.
On the same counts, the results for GCCATGGGAAACCACAGC ((..(((....)))..)) are -12.7 kcal/mol and 26.9 °C.
On the same counts, the results for GCCATGGGAAACCATGAC (.(((((....))))).) are -19.5 kcal/mol and 41 °C.
On the same counts, the results for GCCATGGGAAACCGTGGC ((((.((....)).)))) are -40.6 kcal/mol and 59 °C.
On to GCCATTCGAAAGAACGGC (((.(((....))).))), for which, in data set [1], the folding enthalpy was -40.1 kcal/mol. For the same sequence, in data set [2], the Tm stood at 49.6 °C.
On the same counts, the results for GCCCAACGAAAGTTTGGC (((.(((....))).))) are -28.1 kcal/mol and 50.2 °C.
On the same counts, the results for GCCCAAGCGAAAGCTGGC (((..(((....)))))) are -17.6 kcal/mol and 53.6 °C.
With GCCCAAGGAAACTCGGGC ((((.((....)).)))), in data set [1], the folding enthalpy is -26.9 kcal/mol. In addition, in data set [2], the Tm was 48.8 °C.
As to GCCCAAGGAAACTTGGAC (.(((((....))))).), the folding enthalpy in data set [1] is -19.6 kcal/mol. Also, in data set [2], the Tm was 38 °C.
On the same counts, the results for GCCCACGAAAGTGCAGGC ((((((....)))..))) are -28.1 kcal/mol and 50.1 °C.
GCCCACGAAAGTGCTGGC ((((((....)))..))): in data set [1], the folding enthalpy was -18.9 kcal/mol. In addition, the Tm in data set [2] was found to be 47.4 °C.
With GCCCACGAAAGTGGCGGC ((((((....)))..))), the folding enthalpy in data set [1] is -14 kcal/mol. Moreover, the Tm in data set [2] amounted to 57.6 °C.
For the sequence GCCCACGAAAGTGGTGGC ((((((....)))..))), in data set [1], the folding enthalpy is -13.8 kcal/mol. Further, the Tm in data set [2] worked out at 55.4 °C.
